# From PubChem BioAssay
# APP 5'UTR act: APP 5'UTR luciferase reporter activation; activation, % at 2 µM; AID 1276; SH-SY5Y APP 5'UTR luciferase reporter, luminescence; zero percent = DMSO vehicle wells; actives 1% (n = 190,000);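 active = activation above a set limit, based on mean plus 3 SD of controls, cut at about 140% in these data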
# STAT3 act: increases IL-6 driven STAT3 reporter signal. actives 0.91% (n = 190,000). U3A cells, IL-6 STAT3-luciferase reporter, luminescence; 100% = signal with IL-6 EC80 alone. activation (% of control), % at 5.6 µM;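 active = activation above the screen-wide mean of compound activation plus 3 SD, cut at about 130% in these data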;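 also: 0% = background luminescence of wells with medium and substrate only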
#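 Material: STAT1-lacking human U3A cells, STAT3 luciferase reporter | Benchmarks: IL-6-only wells as 100% reference | Probe or stimulus: IL-6 (33 ng/mL) | Timing: Compound 1 h, then IL-6 6 h at 37 °C | Detection: Luminescence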
# STAT3 blocker: STAT3 signaling inhibition; inhibition, % at 5.5 µM; actives 0.89% (n = 190,000); U3A cells, IL-6 STAT3-luciferase reporter, luminescence; host cell line lacks STAT1; AID 862;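 active = inhibition above the mean inhibition across all screened compounds plus 3 SD, cut at about 44% in these data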;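 also: 0% = DMSO only wells and 100% = 100 µM nifuroxazide control wells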
# STAT1 inh: inhibitors of IFN-gamma induced STAT1 signaling | NIH 3T3 STAT1-luciferase reporter, luminescence | inhibition, % at 5.5 µM | actives 0.35% (n = 200,000) | AID 920;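 active = inhibition above a set limit, the mean inhibition across all tested compounds plus 3 SD, cut at about 34% in these data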;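 also: 0% = IFN-gamma with DMSO and 100% = IFN-gamma with 300 µM nifuroxazide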
# STAT1 activator: activators of IFN-gamma induced STAT1 signaling. NIH 3T3 STAT1-luciferase reporter, luminescence; 100% = IFN-gamma alone, no compound. activation (% of control), % at 5.5 µM. actives 2.6% (n = 200,000). AID 932;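 active = activation above the screen-wide mean activation plus 3 SD, cut at about 130% in these data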;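 also: raw ratio to IFN-gamma control signal so 100% means no change and 0% no light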
# NF-kB expr up: NF-kB expression increase, human neuronal cells; NF-kB reporter expression; stronger effect = higher value; fold change at 12.5 µM; actives 1.6% (n = 190,000); in the data active = fold change above about 3.3
# Active calls of the source: *; / = no result given. Only some compounds are listed: those with a hit (about 4.9% of all), similar ones and a draw of the others.
SMILES,APP 5'UTR act,STAT3 act,STAT3 blocker,STAT1 inh,STAT1 activator,NF-kB expr up
Cc1cccc(/N=C/c2nc(-c3ccccc3Br)oc2O)n1,3.3,101.5,6.7,7.1,93.5,2.15
CSc1nsc(SCC(=O)Nc2ccc3c(c2)OCCO3)n1,141.0*,97.5,5.4,-15.4,114.1,4.04*
CC(C)CN(C(=O)COC(=O)Cc1c[nH]c2ccccc12)C1CCS(=O)(=O)C1 (stereo not given),11.5,133.4*,-34.8,6.3,94.2,1.27
CN(C(=O)CCCN1C(=O)c2cccc3cccc(c23)C1=O)c1ccccc1,21.8,101.2,-2.5,2.0,98.2,1.05
O=C(Oc1ccc2ccccc2c1Br)N1CCCCCC1,172.4*,99.6,0.8,-38.2,134.8*,2.44
Cc1csc(NC(=O)c2ccc3c(=O)n4c(nc3c2)CCCCC4)n1,148.3*,102.7,-0.9,-23.2,120.8,1.95
Cc1ccc(OCCOc2cccc(Br)c2)c([N+](=O)[O-])n1,53.7,103.7,-4.5,-35.3,131.5*,2.52
COc1ccc(Cn2c(SCC#N)nc3ccc(N4CCOCC4)cc3c2=O)cc1,60.0,121.4,-9.9,-40.1,135.9*,2.92
Clc1ccccc1-c1nnc(-c2cccs2)o1,182.4*,100.8,1.4,-48.0,142.6*,5.98*
Cc1ccc(NC(=O)C2OCCc3ccccc32)cc1 (stereo not given),21.9,98.5,7.3,-12.2,111.1,1.69
Cc1ccc(NC(=O)Nc2ccc3c(c2)N(C)C(=O)CS3)nc1,-1.0,74.1,32.6,-31.1,128.6*,1.12
CCOc1ccc2nc(-c3cc(NC(C)=O)ccc3O)sc2c1,55.5,94.3,14.7,-12.5,111.9,1.17
CCN(c1ccc(NC(=O)CN2C(=O)NC3(CCOc4ccccc43)C2=O)cc1)C(C)C (stereo not given),-2.2,95.5,5.7,-6.1,105.6,0.95
CC(=O)c1ccc(NC(=S)N2CCCC(CO)C2)cc1 (stereo not given),25.0,90.6,15.4,-15.3,113.9,2.38
CC(=O)N1N=C(c2ccc(Cl)cc2)OC1c1ccc(C(C)C)cc1 (stereo not given),-10.4,122.9,-21.0,-36.2,133.0*,1.63
CCSc1ncc(/C=N/Nc2ccccc2)n1C,23.4,115.0,-12.3,0.1,99.9,1.84
COc1ccc(Nc2nc(N3CCCC3)c3ccccc3n2)cc1,-19.1,85.4,21.6,13.8,85.8,0.44
c1ccc(C2=Nc3ccccc3OC2)cc1,12.9,100.3,6.6,-34.5,131.9*,4.78*
O=C(CSc1nc(C2CC2)nc2c1cnn2-c1ccccc1)Nc1c[nH]c(=O)[nH]c1=O,-4.1,110.3,-8.3,3.4,95.2,1.41
O=C(Nc1ccccc1Cl)c1cnccn1,-6.6,82.0,27.2,7.5,94.0,1.12
CCCC(=O)Nc1nc2ccc(OC)cc2s1,61.4,93.7,7.8,-46.4,144.5*,3.08
Cc1cc(C(=O)Nc2sc3c(c2C#N)CCCC3)no1,92.1,100.7,3.5,-22.4,118.9,3.14
COc1ccc(-n2ncc3c(NCCCN4CCOCC4)ncnc32)cc1,84.7,107.8,-6.1,-38.2,135.1*,0.74
COc1cc(/C=N/Nc2ccccn2)cc(OC)c1O,-15.2,89.3,17.3,-5.6,107.0,1.85
O=C(CCC(=O)OCC(=O)c1ccc(Br)cc1)Nc1ccc(Br)c2cccnc12,-3.9,90.5,11.7,2.1,98.0,1.08
SMILES,APP 5'UTR act,STAT3 act,STAT3 blocker,STAT1 inh,STAT1 activator,NF-kB expr up
CCC(C)NCCOCCOc1ccc(Cl)c2ccccc12 (stereo not given),3.5,103.3,0.9,0.8,96.5,0.67
CC(/C=C/c1ccco1)=N/NC(=O)OC(C)(C)C,18.3,108.0,-11.5,0.9,99.3,1.14
O=C(COC(=O)c1cccnc1Cl)c1ccccc1,-0.2,102.9,1.3,-32.9,130.0*,1.31
CCCCCCOC(=O)Sc1nc2ccccc2o1,11.0,89.8,13.2,-1.7,107.5,4.06*
Cc1ccc(-c2ccnc(-c3ccc(O)cc3)n2)cc1,43.6,89.0,15.8,-45.6,142.3*,1.54
CCOC(=O)c1ccc(NC(=O)CN2CCN(Cc3ccccc3)CC2)cc1,7.8,105.0,-3.6,2.2,96.2,1.31
Cc1cccnc1NC(=O)c1c(O)c2cccc3c2n(c1=O)CCC3,-21.9,105.9,-0.3,0.6,100.6,1.02
Nc1nc(CSC(=S)N2CCCCC2)nc(Nc2ccccc2)n1,53.3,123.1,-21.4,-36.4,136.4*,1.88
CCN1CCN(CCNC(=O)C2CCCN(Cc3nc(-c4cccc(Cl)c4)oc3C)C2)CC1 (stereo not given),/,98.9,10.2,2.3,97.9,0.68
O=C(C1CCCO1)N1CCN(c2ccccn2)CC1 (stereo not given),5.6,96.1,6.0,-6.0,104.2,1.01
COc1cc(/C=N/Nc2nc3ccccc3s2)ccc1OC(=O)c1ccccc1F,172.8*,119.3,-27.1,-3.7,105.8,11.6*
O=C(COC(=O)C1CC1)Nc1ccc(N=Nc2ccccc2)cc1,100.8,93.6,6.4,-38.2,136.0*,1.2
COc1ccc(/C=N/NS(=O)(=O)c2ccc(C)cc2)cc1OC(=O)c1ccccc1,9.4,95.6,10.8,0.0,100.0,1.02
CC(=O)c1cccc(NS(=O)(=O)c2ccc(N/C=C/C(=O)c3ccc(F)cc3)cc2)c1,2.9,95.9,7.6,-3.7,103.3,0.55
CCOC(=O)c1c(NC(=O)CN2C(=O)NC3(CCC(CC)CC3)C2=O)sc(C)c1-c1ccc(C)cc1 (stereo not given),-1.8,102.5,-0.7,-10.4,109.3,0.97
O=C(Nc1cnn(Cc2ccc(F)cc2)c1)c1noc2c1CCCC2,59.2,95.3,13.4,-34.4,129.4*,1.58
O=C(NCCc1ccc(F)cc1)C1CCCCC1,5.9,104.7,-0.8,-23.0,119.6,1.28
O=C(/C=C/c1ccccc1)NCCC1=CCCCC1,43.6,111.6,-11.6,-53.7,148.0*,2.87
COc1cc(O)sc1C=Nc1ccc(Cl)cc1,33.9,118.9,-20.3,-35.3,132.2*,2
O=C(Cc1ccccc1)Nc1ccc2c(c1)CCC2,32.1,109.8,-1.9,-38.3,132.9*,1.96
COc1ccccc1NC(=O)Nc1ccc(Br)cn1,-1.6,109.5,-4.5,9.6,91.5,1.24
O=C(/C=C/c1c(F)cccc1Cl)Nc1nc2ccccc2[nH]1,115.0,101.5,1.1,-34.2,130.1*,1.41
CCOC(=O)c1ccc(N/C=C/C(=O)C(C)(C)C)cc1,98.5,88.3,18.8,-40.0,135.7*,4.23*
Cc1sc2ncnc(NCC3CCCO3)c2c1C (stereo not given),7.2,80.7,26.0,19.4,82.3,0.74
O=C(c1cc(-c2ccc(Cl)c(Cl)c2)on1)N1CCCC1,67.7,84.8,18.8,-2.1,102.8,2.05
O=c1c2ccccc2nc2ccc(NCc3cccs3)nn12,121.7,94.3,12.7,-27.9,123.3,3.42*
N#Cc1cnc2sc3ccccc3n2c1=N,-6.7,103.6,3.5,-33.0,130.4*,3.21
